# Results published in ChEMBL document CHEMBL1124774, “Synthesis and biological activity of some derivatives of rifamycin P” (1990).
# What was measured:
# [1] = system: Enterococcus faecalis; experiment: In vitro antibacterial activity of compound against Streptococcus faecalis ATCC 7080.; assay type: functional
# How it was run: (§1)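 Twofold microdilution MIC in Iso-Sensitest broth over 128-0.0001 µg/mL. Inoculum was 10^4 cfu/mL, with incubation at 37 °C for 18-24 h.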
# [2] = system: Pseudomonas aeruginosa; experiment: In vitro antibacterial activity of compound against Pseudomonas aeruginosa ATCC 10145; assay type: functional; how it was run: as §1
# [3] = system: Klebsiella pneumoniae; experiment: In vitro antibacterial activity of compound against Klebsiella pneumoniae ISM; assay type: functional
# [4] = system: Neisseria gonorrhoeae; experiment: In vitro antibacterial activity of compound against Neisseria gonorrhoeae ISM 68/126; assay type: functional
# [5] = system: Streptococcus pyogenes; experiment: In vitro antibacterial activity of compound against Streptococcus pyogenes C 203 SKF 13400; assay type: functional
# How it was run: (§2)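 Streptococcal MICs were run by twofold microdilution in Todd-Hewitt broth over 128-0.0001 µg/mL. Inoculum was 10^4 cfu/mL, with incubation at 37 °C for 18-24 h.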
# [6] = system: Mycobacterium tuberculosis; experiment: In vitro antibacterial activity of compound against Mycobacterium tuberculosis H37Rv ATCC 9660; assay type: functional
# [7] = system: Staphylococcus aureus; experiment: In vitro antibacterial activity of compound against Staphylococcus aureus Tour L 165; assay type: functional; how it was run: as §1
# [8] = system: Proteus vulgaris; experiment: In vitro antibacterial activity of compound against Proteus vulgaris X19H ATCC 881; assay type: functional
# [9] = system: Haemophilus influenzae; experiment: In vitro antibacterial activity of compound against Haemophilus influenzae ATCC 19418; assay type: functional
# [10] = system: Staphylococcus epidermidis; experiment: In vitro antibacterial activity of compound against Staphylococcus epidermidis ATCC 12228; assay type: functional; how it was run: as §1
# [11] = system: Streptococcus pneumoniae; experiment: In vitro antibacterial activity of compound against Streptococcus pneumoniae UC 41; assay type: functional; how it was run: as §2
# [12] = system: Escherichia coli; experiment: In vitro antibacterial activity of compound against Escherichia coli SKF 12140; assay type: functional
# [13] = system: Streptococcus pyogenes; experiment: Minimum inhibitory concentration of compound against Streptococcus pyogenus septicemia in the mouse; assay type: functional
# [14] = system: Streptococcus pyogenes; experiment: Inhibitory concentration of compound against Streptococcus pyogenus septicemia in the mouse, administarted in OS route; assay type: functional
# How it was run: (§3)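 Male and female CD1 mice (18-22 g) were infected ip with S. pyogenes C203, with the challenge set so untreated mice died within 48 h. Groups of five received a single treatment immediately after infection. ED50 was calculated from the percentage surviving at each dose on day 10.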
# [15] = system: Streptococcus pyogenes; experiment: Inhibitory concentration of compound against Streptococcus pyogenus septicemia in the mouse, administarted in subcutaneous route; assay type: functional; settings: sc; how it was run: as §3
# [16] = system: Mycobacterium avium; experiment: 50% inhibition of the 20 Mycobacterium (MAC) avium complex clinical isolates; assay type: functional
# How it was run: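 Agar-dilution MICs, 2-fold dilutions over 128-0.0001 μg/mL, on Middlebrook 7H10 agar with 2% glycerol and 10% OADC. Organisms from Loevenstein-Jensen slants were grown in 7H9 broth with 0.5% Tween and 10% OADC, adjusted to McFarland no. 1, and spotted with a multipoint inoculator. Plates were sealed and incubated at 22, 30 or 37 °C for 4-20 days depending on strain.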
# [17] = system: Mycobacterium avium; experiment: Minimum inhibitory concentration of compound against 20 Mycobacterium avium complex (MAC) clinical isolates
# [18] = system: Mycobacterium avium; experiment: 90% inhibition of the 20 Mycobacterium avium complex (MAC) clinical isolates
# [19] = system: Staphylococcus aureus; experiment: Activity in the murine model (OS route) of Staphylococcus aureus tour septicemia; assay type: functional
# How it was run: (§4)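 Male and female CD1 mice (18-22 g) were infected ip with S. aureus Tour. The challenge was set so untreated mice died within 48 h. Groups were five mice, dosed once daily for 3 days starting immediately after infection. ED50 was calculated on day 10 from the percentage surviving at each dose.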
# [20] = system: Staphylococcus aureus; experiment: Activity in the murine model (subcutaneous route) of Staphylococcus aureus tour septicemia; assay type: functional; settings: sc; how it was run: as §4
SMILES,MIC [1],MIC [2],MIC [3],MIC [4],MIC [5],MIC [6],MIC [7],MIC [8],MIC [9],MIC [10],MIC [11],MIC [12],MIC [13],ED50 [14],ED50 [15],MIC50 [16],MIC [17],MIC90 [18],ED50 [19],ED50 [20]
COC1/C=C/OC2(C)Oc3c(C)c(O)c4c(O)c(c5sc(N6CCN(C(=O)OCc7ccccc7)CC6)nc5c4c3C2=O)NC(=O)/C(C)=C\C=C\C(C)C(O)C(C)C(O)C(C)C(OC(C)=O)C1C (stereo not drawn),2 µg/mL,32 µg/mL,> 128 µg/mL,0.125 µg/mL,0.125 µg/mL,0.5 µg/mL,0.063 µg/mL,64 µg/mL,0.125 µg/mL,0.032 µg/mL,0.063 µg/mL,> 128 µg/mL,,,,,,,,
COC1/C=C/OC2(C)Oc3c(C)c(O)c4c(O)c(c5scnc5c4c3C2=O)NC(=O)/C(C)=C\C=C\C(C)C(O)C(C)C(O)C(C)C(O)C1C (stereo not drawn),4 µg/mL,8 µg/mL,16 µg/mL,0.125 µg/mL,0.125 µg/mL,0.5 µg/mL,0.032 µg/mL,4 µg/mL,0.125 µg/mL,0.008 µg/mL,0.125 µg/mL,16 µg/mL,,,,,,,,
CCCCN(CCCC)c1nc2c(s1)c1c(O)c3c(O)c(C)c4c(c32)C(=O)C(C)(O/C=C/C(OC)C(C)C(OC(C)=O)C(C)C(O)C(C)C(O)C(C)/C=C/C=C(/C)C(=O)N1)O4 (stereo not drawn),4 µg/mL,> 128 µg/mL,> 128 µg/mL,2 µg/mL,0.125 µg/mL,,0.063 µg/mL,> 128 µg/mL,1 µg/mL,0.125 µg/mL,0.063 µg/mL,> 128 µg/mL,0.125 µg/mL,1.23 mg/kg,1.62 mg/kg,1 µg/mL,0.25 µg/mL,2 µg/mL,,
COC1/C=C/OC2(C)Oc3c(C)c(O)c4c(O)c(c5sc(N6CCN(CCO)CC6)nc5c4c3C2=O)NC(=O)/C(C)=C\C=C\C(C)C(O)C(C)C(O)C(C)C(OC(C)=O)C1C (stereo not drawn),4 µg/mL,16 µg/mL,32 µg/mL,0.125 µg/mL,0.016 µg/mL,1 µg/mL,0.016 µg/mL,16 µg/mL,0.125 µg/mL,0.125 µg/mL,0.008 µg/mL,8 µg/mL,,,,,,,> 20 mg/kg,
CCOC(=O)N1CCN(c2nc3c(s2)c2c(O)c4c(O)c(C)c5c(c43)C(=O)C(C)(O/C=C/C(OC)C(C)C(OC(C)=O)C(C)C(O)C(C)C(O)C(C)/C=C/C=C(/C)C(=O)N2)O5)CC1 (stereo not drawn),4 µg/mL,32 µg/mL,32 µg/mL,0.125 µg/mL,0.063 µg/mL,2 µg/mL,0.063 µg/mL,16 µg/mL,0.125 µg/mL,0.063 µg/mL,0.063 µg/mL,16 µg/mL,,,,,,,,
COc1ccc(N2CCN(c3nc4c(s3)c3c(O)c5c(O)c(C)c6c(c54)C(=O)C(C)(O/C=C/C(OC)C(C)C(OC(C)=O)C(C)C(O)C(C)C(O)C(C)/C=C/C=C(/C)C(=O)N3)O6)CC2)cc1 (stereo not drawn),4 µg/mL,128 µg/mL,> 128 µg/mL,0.125 µg/mL,0.125 µg/mL,0.25 µg/mL,0.063 µg/mL,64 µg/mL,0.125 µg/mL,0.063 µg/mL,0.063 µg/mL,8 µg/mL,,,,,,,,
COC1/C=C/OC2(C)Oc3c(C)c(O)c4c(O)c(c5sc(N6CCCC6)nc5c4c3C2=O)NC(=O)/C(C)=C\C=C\C(C)C(O)C(C)C(O)C(C)C(OC(C)=O)C1C (stereo not drawn),2 µg/mL,8 µg/mL,32 µg/mL,0.5 µg/mL,0.008 µg/mL,2 µg/mL,0.004 µg/mL,16 µg/mL,0.125 µg/mL,0.063 µg/mL,0.032 µg/mL,16 µg/mL,,,,,,,,
COC1/C=C/OC2(C)Oc3c(C)c(O)c4c(O)c(c5sc(N6CCN(C)CC6)nc5c4c3C2=O)NC(=O)/C(C)=C\C=C\C(C)C(O)C(C)C(O)C(C)C(O)C1C (stereo not drawn),1 µg/mL,16 µg/mL,16 µg/mL,1 µg/mL,0.063 µg/mL,1 µg/mL,0.008 µg/mL,8 µg/mL,0.125 µg/mL,0.125 µg/mL,0.063 µg/mL,8 µg/mL,,,,,,,,10 mg/kg
